Article PMC11635510 (ACS Omega, 2024)
“Also recorded” adds a separate entry of the source.

Legend:
[1] = target: T1, AChE (Homo sapiens, UniProt P22303); assay: biochemical
[2] = target: T2, BChE (Homo sapiens, UniProt P06276); assay: biochemical; type: biochemical; conditions: for fold better BChE inhibitory activity in comparison with positive control: vs donepezil (positive control)
[3] = system: GSK-3β mRNA; assay: GSK-3β mRNA level by quantitative PCR in SH-SY5Y; type: cell-based
[4] = target: T2, BChE; assay: Enzyme kinetic study; type: biochemical
Method in brief: (§1)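 Inhibition type and Km taken from Lineweaver–Burk double-reciprocal plots. Ki derived from secondary plots of line slope versus inhibitor concentration and of 1/Vmax versus inhibitor concentration. Cholinesterase activity was measured by a modified Ellman method.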

[5] = system: GSK-3α mRNA; assay: GSK-3α mRNA level by quantitative PCR in SH-SY5Y; type: cell-based; conditions: 25 μM
Method in brief: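 Cells were exposed to test compound at 25 μM. Total RNA was extracted with RNX-plus reagent following the manufacturer's protocol, and transcript levels were then quantified by real-time PCR.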

[6] = system: SH-SY5Y neuroblastoma cell line; assay: Toxicity assay on SH-SY5Y; type: cell-based; conditions: concentrations below 50 μM; 72 h; MTT
Method in brief: (§2)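 SH-SY5Y cells were cultured in DMEM/F12 with 15% fetal bovine serum, 100 units/mL penicillin and 100 μg/mL streptomycin. Viability was read by MTT after 72 h exposure to test compound. Results are mean ± SEM of five independent experiments, each in triplicate; p < 0.05 was taken as significant.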

[7] = Toxicity assay on SH-SY5Y; type: cell-based; conditions: human, SH-SY5Y neuroblastoma cells
Method in brief: as §2

[8] = target: T1, AChE; assay: Enzyme kinetic study; type: biochemical
Method in brief: as §1

T2 sequence (P06276 29-602, species assumed): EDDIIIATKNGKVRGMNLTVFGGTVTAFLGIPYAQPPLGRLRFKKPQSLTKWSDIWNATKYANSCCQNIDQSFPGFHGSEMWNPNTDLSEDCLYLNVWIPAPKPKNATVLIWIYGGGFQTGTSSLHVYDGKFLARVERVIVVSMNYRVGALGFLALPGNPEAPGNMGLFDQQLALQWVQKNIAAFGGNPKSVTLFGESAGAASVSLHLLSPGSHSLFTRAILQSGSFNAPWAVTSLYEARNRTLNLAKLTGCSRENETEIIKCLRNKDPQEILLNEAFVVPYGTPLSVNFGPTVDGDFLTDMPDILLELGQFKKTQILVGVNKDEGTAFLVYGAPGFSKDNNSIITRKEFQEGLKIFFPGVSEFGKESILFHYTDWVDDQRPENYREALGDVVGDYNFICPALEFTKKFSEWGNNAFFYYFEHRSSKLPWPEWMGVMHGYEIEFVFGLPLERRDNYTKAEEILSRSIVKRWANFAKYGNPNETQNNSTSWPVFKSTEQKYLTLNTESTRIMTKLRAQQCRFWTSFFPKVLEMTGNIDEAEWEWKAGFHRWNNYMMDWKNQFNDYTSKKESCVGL
T1 sequence (P22303 32-614): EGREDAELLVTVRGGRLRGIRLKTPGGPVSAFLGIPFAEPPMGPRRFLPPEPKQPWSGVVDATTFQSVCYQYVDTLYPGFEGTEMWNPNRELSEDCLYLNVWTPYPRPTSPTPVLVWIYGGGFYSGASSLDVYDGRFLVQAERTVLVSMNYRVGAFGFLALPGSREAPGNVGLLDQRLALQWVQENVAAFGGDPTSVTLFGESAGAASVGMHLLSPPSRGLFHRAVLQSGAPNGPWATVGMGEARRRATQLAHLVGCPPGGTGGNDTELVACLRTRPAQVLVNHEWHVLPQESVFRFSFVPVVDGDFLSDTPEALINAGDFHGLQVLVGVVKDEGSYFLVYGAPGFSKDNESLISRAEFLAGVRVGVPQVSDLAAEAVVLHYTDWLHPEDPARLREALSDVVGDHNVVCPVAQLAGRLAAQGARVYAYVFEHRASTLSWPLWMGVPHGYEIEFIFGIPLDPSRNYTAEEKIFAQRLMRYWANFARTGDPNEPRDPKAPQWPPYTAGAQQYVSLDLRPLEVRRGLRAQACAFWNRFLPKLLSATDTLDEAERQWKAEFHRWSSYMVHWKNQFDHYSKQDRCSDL

For `O=C(NCc1ccc[n+](Cc2ccccc2)c1)c1ccc(CN2C(=O)c3ccccc3C2=O)cc1.[Br-]` [Compound 7a], the IC50 [1] was 9710 ± 830 nM, the IC50 [2] was 320 ± 60 nM and the “fold better BChE inhibitory activity in comparison with positive control” value [2] was “around 33 fold”.
Molecule `O=C(NCc1ccc[n+](Cc2ccccc2F)c1)c1ccc(CN2C(=O)c3ccccc3C2=O)cc1` [Compound 7b] has an IC50 [1] of 1190 ± 450 nM and an IC50 [2] of 310 ± 20 nM.
With `O=C(NCc1ccc[n+](Cc2cccc(F)c2)c1)c1ccc(CN2C(=O)c3ccccc3C2=O)cc1.[Cl-]` [Compound 7c] the “reduction of GSK-3β mRNA level” value ([3]; 25 μM) was 25%, the “mRNA level of GSK-3β” value ([3]; 25 μM, relative to control group) was roughly 75% and the “effect on mRNA level of GSK-3β (in words)” value ([3]; SH-SY5Y, compared to control group) was “decreased; also recorded: could reduce the mRNA level of GSK-3β”. The IC50 [1] was 3980 ± 210 nM, the Ki [4] was 130 nM and the inhibition mode ([4]; Lineweaver-Burk plot, BChE) was “mixed-type inhibition mode; also recorded: mixed inhibitor”. For the same molecule, the “effect on the mRNA level of GSK3α” value [5] was “no noticeable effect”, the “toxicity on SH-SY5Y at fewer concentrations” value [6] was “did not exhibit any toxicity” and the viability at 72 h, 50 µM [7] was roughly 80%. The IC50 [2] was 80 ± 10 nM and the “fold better BChE inhibitory activity in comparison with positive control” value [2] was 132 fold.
`O=C(NCc1ccc[n+](Cc2ccc(F)cc2)c1)c1ccc(CN2C(=O)c3ccccc3C2=O)cc1` [Compound 7d] showed an IC50 [1] of 11100 ± 1290 nM and an IC50 [2] of 330 ± 10 nM.
`O=C(NCc1ccc[n+](Cc2cccc(Cl)c2)c1)c1ccc(CN2C(=O)c3ccccc3C2=O)cc1` [Compound 7f] gave an IC50 [1] of 2660 ± 880 nM and an IC50 [2] of 560 ± 190 nM.
With `O=C(NCc1ccc[n+](Cc2cccc(Br)c2)c1)c1ccc(CN2C(=O)c3ccccc3C2=O)cc1` [Compound 7i] the IC50 [1] was 2100 ± 490 nM and the IC50 [2] was 150 ± 10 nM.
With `O=C(NCc1ccc[n+](Cc2ccc(Br)cc2)c1)c1ccc(CN2C(=O)c3ccccc3C2=O)cc1.[Br-]` [Compound 7j] the IC50 [1] was 260 ± 70 nM, the Ki [8] was 940 nM and the “secondary inhibition constant (Kis)” value ([8]; 1/Vmax vs inhibitor concentration, AChE) was 4.29 µM. The inhibition mode ([8]; Lineweaver-Burk plot, AChE) was “mixed mode of inhibition; also recorded: mixed-type inhibition pattern”.
`O=C(NCc1ccc[n+](Cc2ccc([N+](=O)[O-])cc2)c1)c1ccc(CN2C(=O)c3ccccc3C2=O)cc1` [Compound 7l] showed an IC50 [1] of 5060 ± 2400 nM and an IC50 [2] of 20400 ± 2550 nM.
Work on `CCCCC[n+]1cccc(CNC(=O)c2ccc(CN3C(=O)c4ccccc4C3=O)cc2)c1` [Compound 7p] yielded an IC50 [1] of 6290 ± 760 nM and an IC50 [2] of 18600 ± 1210 nM.
Molecule `CC[n+]1cccc(CNC(=O)c2ccc(CN3C(=O)c4ccccc4C3=O)cc2)c1` [Compound 7q] has an inhibition at 50 µM ([1]; read-out: AChE % inhibition at 50 μM) of 33.6 ± 2.9% and an IC50 [2] of 490 ± 40 nM.
